ChEMBL document CHEMBL1146868, “Design, synthesis, and biophysical and biological evaluation of a series of pyrrolobenzodiazepine-poly(N-methylpyrrole) conjugates” (J Med Chem, 2006)

How the values were obtained:
[1] = system: Panel NCI-60 (60 carcinoma cell lines); assay: Cytotoxicity against human NCI60 cell line […]; assay type: functional; conditions: for CC50: read-out: LC50 (the source's name)
K562 = assay: Cytotoxicity against human K562 cell line after 96 hrs by MTT assay; assay type: functional; conditions: K562, 96 h
MCF7 [2] = assay: Uptake in human MCF7 cells at 100 uM after 24 hrs; assay type: ADME, cell-based; conditions: mcf7, 24 h
Method in brief: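 MCF-7 cells were exposed to the conjugates for 24 h, at up to 100 µM. Cellular and nuclear uptake was assessed from intrinsic fluorescence.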

Nucleic Acid = assay: Inhibition of DNA transcription at 5 uM; assay type: functional
Method in brief: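 In vitro transcription of a DNA template by a viral RNA polymerase. Read-out is the sites where transcription stops and the amount of full-length 266-nt transcript. Activity is expressed as 50% inhibition of full-length transcript synthesis.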

MCF7 [3] = assay: Uptake in human MCF7 cells after <1 hr; assay type: ADME, cell-based; conditions: mcf7, 1 h

| SMILES | GI50 [1] [nM] | TGI [1] [nM] | CC50 [1] [nM] | GI50 (K562) [nM] | Drug uptake (MCF7 [2]) | inhibition (Nucleic Acid) [%] | Drug uptake (MCF7 [3]) |
| --- | --- | --- | --- | --- | --- | --- | --- |
| COC(=O)c1cc(NC(=O)c2cc(NC(=O)c3cc(NC(=O)CCOc4cc5c(cc4OC)C(=O)N4CCC[C@H]4C=N5)cn3C)cn2C)cn1C | 47 | 1760 | 56200 | 346 | – | – | – |
| COC(=O)c1cc(NC(=O)c2cc(NC(=O)c3cc(NC(=O)CCCOc4cc5c(cc4OC)C(=O)N4CCC[C@H]4C(=O)N5)cn3C)cn2C)cn1C | 49000 | > 50000 | > 50000 | > 10000 | – | – | – |
| COC(=O)c1cc(NC(=O)c2cc(NC(=O)c3cc(NC(=O)c4cc(NC(=O)c5cc(NC(=O)CCCOc6cc7c(cc6OC)C(=O)N6CCC[C@H]6C=N7)cn5C)cn4C)cn3C)cn2C)cn1C | 9 | 29 | 1260 | 83 | Active | 50 | – |
| COC(=O)c1cc(NC(=O)CCCOc2cc3c(cc2OC)C(=O)N2CCC[C@H]2C=N3)cn1C | 47 | 323 | 11500 | 51 | – | 50 | Active |
| COC(=O)c1cc(NC(=O)c2cc(NC(=O)c3cc(NC(=O)CCCOc4cc5c(cc4OC)C(=O)N4CCC[C@H]4C=N5)cn3C)cn2C)cn1C | 15 | 32 | 1070 | 41 | Active | 50 | – |
| COC(=O)c1cc(NC(=O)c2cc(NC(=O)c3cc(NC(=O)c4cc(NC(=O)CCCOc5cc6c(cc5OC)C(=O)N5CCC[C@H]5C=N6)cn4C)cn3C)cn2C)cn1C | 7 | 18 | 1510 | 47 | Active | 50 | – |
| COC(=O)CCCOc1cc2c(cc1OC)C(=O)N1CCC[C@H]1C=N2 | 1740 | 11800 | 46800 | 526 | – | – | – |
| COC(=O)c1cc(NC(=O)c2cc(NC(=O)c3cc(NC(=O)c4cc(NC(=O)c5cc(NC(=O)c6cc(NC(=O)CCCOc7cc8c(cc7OC)C(=O)N7CCC[C@H]7C=N8)cn6C)cn5C)cn4C)cn3C)cn2C)cn1C | 8 | 54 | 1900 | 30 | Active | 50 | – |
| COC(=O)c1cc(NC(=O)c2cc(NC(=O)CCCOc3cc4c(cc3OC)C(=O)N3CCC[C@H]3C=N4)cn2C)cn1C | 11 | 120 | 10000 | 7.1 | Active | 50 | – |
| COC(=O)c1cc(NC(=O)c2cc(NC(=O)c3cc(NC=O)cn3C)cn2C)cn1C | 16600 | 44700 | 85100 | > 10000 | – | – | – |
| C=C1C[C@H]2C=Nc3cc(OCCCOc4cc5c(cc4OC)C(=O)N4CC(=C)C[C@H]4C=N5)c(OC)cc3C(=O)N2C1 [SJG-136] | 7.4 | 87.1 | 562 | 3.8 | – | – | – |
| COC(=O)c1cc(NC(=O)c2cc(NC(=O)c3cc(NC(=O)CCCN(C)C)cn3C)cn2C)cn1C | 72400 | > 100000 | > 100000 | > 10000 | – | – | – |
